# Laboratory results from ChEMBL document CHEMBL4825701, “New antiparasitic flexible triaryl diamidines, their prodrugs and aza analogues: Synthesis, in vitro and in vivo biological evaluation, and molecular modelling studies” (Eur J Med Chem, 2021).
# Activity calls are given as the source filed them. No cut-off for these calls is given here.
# Experiments:
# L6 = assay: Cytotoxicity against rat L6 cells by Alamar blue assay; type: cell-based
# Method in brief: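 L6 rat myoblasts were run by the same Alamar Blue protocol as the trypanosome assay. Seven 3-fold serial dilutions were incubated 72 h at 37 °C, 5% CO₂, followed by 2–4 h with dye.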
# [1] = Selectivity index, ratio of IC50 for cytotoxicity against rat L6 cells to IC50 for antiplasmodial activity against chloroquine and pyrimethamine resistant Plasmodium falciparum K1 infected in human red blood cells; type: toxicity, cell-based; settings: read-out: Selectivity Index
# Method in brief: (§1)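 SI = IC50(L6)/IC50(parasite): K1 P. falciparum for the antiplasmodial index, T. b. rhodesiense STIB900 for the antitrypanosomal index. L6 rat myoblasts were run as in the trypanosome assay: MEM with 2-mercaptoethanol and 15% heat-inactivated horse serum, seven 3-fold serial dilutions, 72 h at 37 °C in 5% CO2.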
# [2] = Selectivity index, ratio of IC50 for cytotoxicity against rat L6 cells to IC50 for antitrypanosomal activity against Trypanosoma brucei rhodesiense STIB900; type: toxicity, cell-based; settings: read-out: Selectivity Index; method in brief: as §1
# [3] = test system: Trypanosoma brucei rhodesiense; assay: Antitrypanosomal activity against Trypanosoma brucei rhodesiense STIB900 measured after 72 hrs by alamar blue dye based fluorimetry analysis; type: functional, organism-based; settings: STIB900, 72 h
# Plasmodium falciparum = assay: Antiplasmodial activity against chloroquine and pyrimethamine resistant Plasmodium falciparum K1 infected in human erythrocytes assessed as reduction in [3H]hypoxanthine incorporation measured after 24 hrs by liquid scintillation counting method; type: functional, organism-based
# [4] = test system: Trypanosoma brucei rhodesiense; assay: Antitrypanosomal activity against Trypanosoma brucei rhodesiense STIB900 infected in mouse assessed as reduction in parasitemia by measuring time taken to cure at 25 mg/kg, po measured up to 60 days (reference value: 11 days); type: functional; settings: time day <=60
# [5] = test system: Poly(dA-dT)oligonucleotide
# [6] = test system: Trypanosoma brucei rhodesiense; assay: Antitrypanosomal activity against bloodstream form of Trypanosoma brucei rhodesiense STIB900 infected in mouse assessed as reduction in parasitemia by measuring time taken to cure at 5 mg/kg, ip measured up to 60 days (reference value: 11 days); type: functional; settings: time day <=60
# [7] = test system: Poly(dA-dT)oligonucleotide; assay: Binding affinity to poly (dA-dT) (unknown origin) by circular dichroism spectroscopy; type: nucleic-acid assay
Compound,IC50 (L6),selectivity ratio [1],selectivity ratio [2],IC50 [3],IC50 (Plasmodium falciparum),Time [4],ΔTm [5],Time [6],Activity [7]
CO/N=C(\N)c1cccc(Cc2ccc(-c3ccc(/C(N)=N\OC)cc3)cc2)c1,34.8 µM,3.7,2.1,16.6 µM,> 9.5 µM,13 days,,,
CO/N=C(\N)c1cccc(Cc2ccc(Cc3ccc(/C(N)=N\OC)cc3)cc2)c1,32.3 µM,> 3.4,1.7,18.7 µM,> 9.5 µM,9.2 days,,,
N=C(N)c1ccc(Cc2ccc(Cc3cccc(C(=N)N)c3)cc2)cc1,28.3 µM,1230,1890,0.015 µM,,,0.5 °C,15.5 days,
N=C(N)c1ccc(Cc2ccc(Cc3ccc(C(=N)N)cc3)o2)cc1,25 µM,1390,930,0.027 µM,,,2.25 °C,18.75 days,
N=C(N)c1ccc(Oc2cccc(Oc3ccc(C(=N)N)cc3)n2)cc1,99.3 µM,307,263,0.378 µM,0.323 µM,,1.25 °C,,
CO/N=C(/N)c1ccc(Cc2ccc(Cc3ccc(/C(N)=N\OC)cc3)cc2)cc1,37.3 µM,> 3.9,,12.6 µM,> 9.5 µM,,,,
CN(C)CCCC(=O)O/N=C(\N)c1ccc(Cc2ccc(-c3ccc(/C(N)=N\OC(=O)CCCN(C)C)cc3)cc2)cc1,1.1 µM,6,10.5,0.105 µM,0.183 µM,7 days,,,
CO/N=C(\N)c1ccc(Oc2cccc(Oc3ccc(/C(N)=N\OC)cc3)n2)cc1,117 µM,12.3,4.5,26.1 µM,,,,,
N=C(N)c1ccc(-c2ccc(Cc3cccc(C(=N)N)c3)cc2)cc1,2 µM,64.5,57.1,0.035 µM,0.031 µM,,8.5 °C,22.75 days,
N=C(N)c1ccc(Cc2ccc(-c3ccc(C(=N)N)cc3)nc2)cc1,18.1 µM,1620,441,0.041 µM,0.0112 µM,,1 °C,>60 days,inactive
N=C(N)c1ccc(Cc2ccc(-c3ccc(C(=N)N)cc3)cc2)cc1,4 µM,1330,54.8,0.073 µM,0.003 µM,,9 °C,22 days,
N=C(N)c1ccc(Cc2ccc(Cc3ccc(C(=N)N)cc3)cc2)cc1,19.4 µM,970,269,0.072 µM,0.023 µM,,1 °C,16.25 days,
N=C(N)c1ccc(Oc2ccc(-c3ccc(C(=N)N)cc3)cn2)cc1,2.1 µM,525,191,0.011 µM,,,17.8 °C,>45.5 days,inactive
CO/N=C(\N)c1ccc(-c2ccc(Oc3ccc(/C(N)=N\OC)cc3)nc2)cc1,91 µM,9.7,6.3,14.4 µM,,,,,
N=C(N)c1ccc(OCCCCCOc2ccc(C(=N)N)cc2)cc1 [PENTAMIDINE],,,,,,,,20 days,
N=C(N)c1ccc(-c2ccc(-c3ccc(C(=N)N)cc3)o2)cc1 [FURAMIDINE],,,,,,,,24 days,
